Experimental data published in paper PMC2118488 (The Journal of Experimental Medicine, 2007).
Ends that are not written are not given here. ABA = azidobenzoic acid, photoreactive group linked to the lysine of the peptide

Legend:
T1 thymocytes = experiment: Fetal thymic organ culture; type: cell-based, mouse; conditions: high concentrations (100 μM shown in Fig. 1 D)
Method in brief: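 E15 fetal thymi from T1 β2m−/− Rag−/− TCR transgenic mice were cultured 7 d without peptide or with 1 μM exogenous peptide, with 0.2 μM and 100 μM also shown for two variants. Cells were stained for CD4, CD8α and/or CD8β and read by flow cytometry.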

S14 thymocytes = experiment: Fetal thymic organ culture; type: cell-based, mouse; conditions: S14 TCR transgenic FTOC
Method in brief: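 Fetal thymi (E15) from Rag−/− β2m−/− S14 TCR transgenic mice were cultured for 7 d with peptide variants. Thymocytes were stained for CD4, CD8α and/or CD8β and analysed by flow cytometry.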

H-2K^d = H-2K^d (Mus musculus, UniProt P01902); experiment: Peptide binding to H-2K^d; conditions: unpublished data

Affinity for H-2K^d relative to 4P (H-2K^d)	Substance	Selection outcome in FTOC at high peptide concentrations (T1 thymocytes)	Selecting potential in FTOC (S14 thymocytes)
	4A: variant of SYIPSAEK(ABA)I with proline at position 4 replaced by alanine (SYIASAEK(ABA)I)	could induce negative selection	
	4S: variant of SYIPSAEK(ABA)I with proline at position 4 replaced by serine (SYISSAEK(ABA)I)	could induce negative selection	
fivefold lower affinity than 4P	4L: variant of SYIPSAEK(ABA)I with proline at position 4 replaced by leucine (SYILSAEK(ABA)I)		threshold ligand
